Source: ChEMBL document CHEMBL4118059, “Hirsutane-Type Sesquiterpenes with Inhibitory Activity of Microglial Nitric Oxide Production from the Red Alga-Derived Fungus Chondrostereum sp. NTOU4196” (J Nat Prod, 2017)

How the values were obtained:
BV-2 [1] = experiment: Antineuroinflammatory activity in mouse BV2 cells assessed as inhibition of LPS-induced nitric oxide production by measuring nitrite levels at 20 uM pretreated for 15 mins followed by LPS-stimulation measured after 24 hrs by colorimetric method (reference value: 15 +/- 1 uM); type: functional
BV-2 [2] = experiment: Antineuroinflammatory activity in mouse BV2 cells assessed as inhibition of LPS-induced nitric oxide production pretreated for 15 mins followed by LPS-stimulation measured after 24 hrs by colorimetric method; type: functional, cell-based
BV-2 [3] = experiment: Antineuroinflammatory activity in mouse BV2 cells assessed as inhibition of LPS-induced nitric oxide production at 5 uM pretreated for 15 mins followed by LPS-stimulation measured after 24 hrs by colorimetric method relative to control; type: functional
[4] = Cytotoxicity against LPS-induced mouse BV2 cells assessed as cell viability at 2 uM pretreated for 15 mins followed by LPS-stimulation measured after 24 hrs by MTT assay relative to control; type: cell-based, BV-2; conditions: LPS-stimulated BV2 cells, read-out: Activity
How it was run: (§1)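 BV-2 cells, LPS-activated, exposed to compounds at 2–20 μM. Viability was measured by MTT assay and expressed as mean ± SD of three independent experiments.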

[5] = Cytotoxicity against LPS-induced mouse BV2 cells assessed as cell viability at 5 uM pretreated for 15 mins followed by LPS-stimulation measured after 24 hrs by MTT assay relative to control; type: cell-based, BV-2; conditions: LPS-stimulated BV2 cells, read-out: Activity; how it was run: as §1
[6] = Cytotoxicity against LPS-induced mouse BV2 cells assessed as cell viability at 10 uM pretreated for 15 mins followed by LPS-stimulation measured after 24 hrs by MTT assay relative to control; type: cell-based, BV-2; conditions: LPS-stimulated BV2 cells, read-out: Activity; how it was run: as §1
[7] = Cytotoxicity against LPS-induced mouse BV2 cells assessed as cell viability at 20 uM pretreated for 15 mins followed by LPS-stimulation measured after 24 hrs by MTT assay relative to control; type: cell-based, BV-2; conditions: LPS-stimulated BV2 cells, read-out: Activity; how it was run: as §1
BV-2 [8] = experiment: Antineuroinflammatory activity in mouse BV2 cells assessed as inhibition of LPS-induced nitric oxide production at 20 uM pretreated for 15 mins followed by LPS-stimulation measured after 24 hrs by colorimetric method relative to control; type: functional

SMILES | Activity (BV-2 [1]) | viability at 24 h, 10 µM [6] | viability at 24 h, 20 µM [7] | other results
C=C1C(=O)C=C2C=C3[C@@H](O)C(C)(C)C[C@@]3(O)[C@]12C | 8 µM | 77% | 39% | inhibition (BV-2 [2]): Dose-dependent effect; inhibition at 5 µM (BV-2 [3]): 53%; viability at 24 h, 2 µM [4]: 94%; viability at 24 h, 5 µM [5]: 87%
C[C@@H]1[C@@H](O)C[C@]2(O)[C@H](O)C3=CC(C)(C)C[C@H]3[C@]12C | 14 µM | – | 87% | –
C[C@H]1[C@H](O)C[C@@]2(O)C[C@]3(O)CC(C)(C)C[C@@H]3[C@@]12C | 13 µM | – | – | –
C[C@@H]1[C@@H](O)C[C@]2(O)C=C3C(=CC(C)(C)[C@@H]3O)[C@]12C | 11 µM | – | 93% | –
C[C@H]1C(=O)C=C2C=C3[C@@H](O)C(C)(C)C[C@@]3(O)[C@@]21C | 12 µM | – | 71% | –
C=C1C(=O)C[C@@]2(OC)C[C@]3(O)CC(C)(C)C[C@@H]3[C@]12C | 4 µM | 11% | 11% | viability at 24 h, 2 µM [4]: 47%; viability at 24 h, 5 µM [5]: 30%
C=C1C(=O)C=C2C[C@@]3(O)CC(C)(C)C[C@H]3[C@]12C | 4 µM | 22% | 12% | –
C[C@H]1C(=O)C[C@]2(O)C[C@@]3(O)CC(C)(C)C[C@H]3[C@]12C | 11 µM | – | – | –
C[C@H]1C(=O)C=C2C=C3C(=O)C(C)(C)C[C@@]3(O)[C@@]21C | 4 µM | 23% | 11% | –
C=C1[C@H](O)C[C@]2(O)C[C@]3(O)CC(C)(C)C[C@]3(O)[C@]12C | 8 µM | 73% | 67% | inhibition (BV-2 [2]): Dose-dependent effect; inhibition at 20 µM (BV-2 [8]): 47%; viability at 24 h, 2 µM [4]: 93%; viability at 24 h, 5 µM [5]: 82%
C[C@@H]1[C@@H](O)C[C@]2(O)CC3=C(CC(C)(C)C3=O)[C@]12C | 11.6 µM | – | 97% | –
C[C@H]1[C@@H](O)C[C@]2(O)C[C@@]3(O)CC(C)(C)C[C@H]3[C@]12C | 13 µM | – | – | –
C=C1C(=O)C[C@]2(O)[C@H](O)C3=C(CC(C)(C)C3=O)[C@]12C | 10 µM | 89% | 69% | viability at 24 h, 2 µM [4]: 95%; viability at 24 h, 5 µM [5]: 95%
C[C@@H]1C(=O)C[C@]2(O)C[C@@]3(O)CC(C)(C)C[C@H]3[C@]12C | 12 µM | – | 83% | –
C[C@@H]1[C@@H](O)C[C@]2(O)[C@H](O)[C@H]3CC(C)(C)C[C@H]3[C@]12C | 12 µM | – | 83% | –
COc1cc(/C=C/C(=O)CC(=O)/C=C/c2ccc(O)c(OC)c2)ccc1O [CURCUMIN] | – | – | – | IC50 (BV-2 [2]): 6 µM
